The values that follow come from ChEMBL document CHEMBL3588770, “Novel spirohydantoin derivative as a potent multireceptor-active antipsychotic and antidepressant agent” (Bioorg Med Chem, 2015).

Calls of active or inactive are those of the source. No cut-off for these calls is given here.

The target of one data set is D(2) dopamine receptor (Rattus norvegicus, UniProt P61169). Nature of the data set: Displacement of [3H]spiperone from D2 receptor in rat striatum by liquid scintillation counting analysis.
Chain of D(2) dopamine receptor (P61169 whole entry): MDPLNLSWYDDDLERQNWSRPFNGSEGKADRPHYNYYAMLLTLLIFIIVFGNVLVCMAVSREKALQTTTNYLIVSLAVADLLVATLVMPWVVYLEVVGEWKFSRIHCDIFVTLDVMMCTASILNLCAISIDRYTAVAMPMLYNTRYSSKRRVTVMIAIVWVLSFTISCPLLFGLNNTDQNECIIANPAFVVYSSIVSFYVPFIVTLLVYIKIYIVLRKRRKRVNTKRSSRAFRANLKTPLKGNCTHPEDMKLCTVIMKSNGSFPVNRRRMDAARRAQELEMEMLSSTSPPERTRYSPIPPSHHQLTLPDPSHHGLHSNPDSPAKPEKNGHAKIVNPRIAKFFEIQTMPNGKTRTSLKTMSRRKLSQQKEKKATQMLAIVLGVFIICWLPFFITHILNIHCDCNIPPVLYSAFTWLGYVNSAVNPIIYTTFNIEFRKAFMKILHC
Conditions: not given
In outline:
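Rat striatal membranes with [3H]-spiperone. Compounds were tested in triplicate at 7–8 concentrations (10⁻¹¹–10⁻⁴). Ki values were calculated.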
Background: Loss of bound radioactivity is the signal in a displacement assay; it reports binding, not function.
Broadly, the Ki is the dissociation constant of the complex between target and ligand, obtained from inhibition or displacement. High values mean lower affinity, low ones higher affinity. `O=C1NC2(CCCc3ccccc32)C(=O)N1CCCCN1CCN(c2cccc(C(F)(F)F)c2)CC1` (centres undefined): the Ki came out at 608 nM. In other words, the sub-micromolar range.
In the case of `COc1ccccc1N1CCN(CCCCN2C(=O)NC3(CCC(c4ccccc4)CC3)C2=O)CC1` (centres undefined), the Ki amounted to 79 nM. Compared with the last compound, the Ki is about 7.7-fold lower.
In turn, `O=C1NC2(CCCc3ccccc32)C(=O)N1CCCCN1CCN(c2ccccc2)CC1` (centres undefined) returned a Ki of 743 nM. This Ki lies about 9.4-fold higher than the previous one.
Compound `O=C1NC2(CCC(c3ccccc3)CC2)C(=O)N1CCCCN1CCN(c2cccc(C(F)(F)F)c2)CC1` (centres undefined) came in with a Ki of over 10000 nM.
With `O=C1NC2(CCC(c3ccccc3)CC2)C(=O)N1CCCCN1CCN(c2cccc(Cl)c2)CC1` (centres undefined), the Ki is over 10000 nM.
For the compound `O=C1NC2(CCc3ccccc32)C(=O)N1CCCCN1CCN(c2cccc(C(F)(F)F)c2)CC1` (centres undefined), the Ki stood at 412 nM.

In a further data set the target is T1, 5-hydroxytryptamine receptor 1A (Rattus norvegicus, UniProt P19327).
T1 sequence (P19327 whole entry): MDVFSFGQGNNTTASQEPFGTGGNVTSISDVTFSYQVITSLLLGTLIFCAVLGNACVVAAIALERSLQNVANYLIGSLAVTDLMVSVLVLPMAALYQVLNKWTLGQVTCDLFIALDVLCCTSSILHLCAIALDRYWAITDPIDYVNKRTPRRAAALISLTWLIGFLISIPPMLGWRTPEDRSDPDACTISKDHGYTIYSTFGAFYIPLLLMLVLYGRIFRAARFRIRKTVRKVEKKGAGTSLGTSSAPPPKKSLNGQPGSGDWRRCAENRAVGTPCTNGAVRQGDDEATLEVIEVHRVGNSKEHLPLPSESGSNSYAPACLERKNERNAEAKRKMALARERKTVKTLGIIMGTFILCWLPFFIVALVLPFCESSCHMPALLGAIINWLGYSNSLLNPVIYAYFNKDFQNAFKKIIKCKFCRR
Nature of the data set: Displacement of [3H]-8-OH-DPAT from 5-HT1A receptor in rat hippocampal membrane by liquid scintillation analysis.
Conditions: not given
In kind it is cell membranes, Hippocampus. In a few lines: (§1)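 Native rat membranes were used: hippocampus with [3H]-8-OH-DPAT (170 Ci/mmol) and 5-HT for non-specific binding; cortex with [3H]-ketanserin (88.0 Ci/mmol) and methysergide; hypothalamus with [3H]-5-CT (34.5 Ci/mmol) and 5-HT. Compounds were tested in triplicate at 7–8 concentrations (10⁻¹¹–10⁻⁴ M). Read-out was liquid scintillation counting. Ki came from nonlinear regression with Cheng-Prusoff, as the mean of at least two experiments.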
Take `COc1ccccc1N1CCN(CCCCN2C(=O)NC3(CCCCC3c3ccccc3)C2=O)CC1` (centres undefined): the Ki was 42 nM. That is a double-digit nanomolar value.
Turning to `O=C1NC2(CCCc3ccccc32)C(=O)N1CCCCN1CCN(c2cccc(C(F)(F)F)c2)CC1` (centres undefined), the Ki came to 5.3 nM. Compared with the last compound, the Ki is about 7.9-fold lower.
On to `COc1ccccc1N1CCN(CCCCN2C(=O)NC3(CCC(c4ccccc4)CC3)C2=O)CC1` (centres undefined), for which the Ki turned out to be 3 nM.
Compound `O=C1NC2(CCCCC2c2ccccc2)C(=O)N1CCCCN1CCN(c2ccccc2)CC1` (centres undefined) yielded a Ki of 306 nM.
On the same count and under the same terms, the value for `O=C1NC2(CCC(c3ccccc3)CC2)C(=O)N1CCCCN1CCN(c2ccccc2)CC1` (centres undefined) was 35 nM.
For the compound `O=C1NC2(CCCc3ccccc32)C(=O)N1CCCCN1CCN(c2ccccc2)CC1` (centres undefined), the affinity, expressed as Ki, was 13 nM.
Still for that read-out and setting: then `O=C1NC2(CCCCC2c2ccccc2)C(=O)N1CCCCN1CCN(c2cccc(Cl)c2)CC1` (centres undefined), with 113 nM.
Regarding `O=C1NC2(CCC(c3ccccc3)CC2)C(=O)N1CCCCN1CCN(c2cccc(C(F)(F)F)c2)CC1` (centres undefined), the affinity corresponds to a Ki of 22 nM.
With `O=C1NC2(CCC(c3ccccc3)CC2)C(=O)N1CCCCN1CCN(c2cccc(Cl)c2)CC1` (centres undefined), the Ki is 30 nM.
The same measure, in the same setting: then `O=C1NC2(CCc3ccccc32)C(=O)N1CCCCN1CCN(c2ccccc2)CC1` (centres undefined), with 75 nM.
For the compound `O=C1NC2(CCc3ccccc32)C(=O)N1CCCCN1CCN(c2cccc(C(F)(F)F)c2)CC1` (centres undefined), the Ki is 6 nM. Against the preceding compound, the Ki is about 12-fold lower.

The target of the next data set is 5-hydroxytryptamine receptor 2A (Rattus norvegicus, UniProt P14842). As to the kind of experiment: Displacement of [3H]ketanserin from 5-HT2A receptor in rat cortical membrane by liquid scintillation analysis. Type of data set: cell membranes.
Chain of 5-hydroxytryptamine receptor 2A (P14842 whole entry): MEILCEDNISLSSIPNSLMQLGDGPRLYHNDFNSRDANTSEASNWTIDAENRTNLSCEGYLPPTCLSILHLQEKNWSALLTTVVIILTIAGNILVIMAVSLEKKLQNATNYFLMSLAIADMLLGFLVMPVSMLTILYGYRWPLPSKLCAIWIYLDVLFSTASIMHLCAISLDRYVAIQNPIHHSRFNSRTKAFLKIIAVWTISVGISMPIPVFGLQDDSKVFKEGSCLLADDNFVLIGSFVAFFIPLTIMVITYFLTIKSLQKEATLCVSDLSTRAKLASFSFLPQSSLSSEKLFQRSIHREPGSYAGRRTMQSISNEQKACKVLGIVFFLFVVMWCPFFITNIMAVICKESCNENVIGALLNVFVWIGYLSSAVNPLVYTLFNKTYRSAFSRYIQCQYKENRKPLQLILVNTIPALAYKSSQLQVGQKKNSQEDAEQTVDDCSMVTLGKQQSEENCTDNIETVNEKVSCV
Conditions: not given
In outline:
as §1
In the case of `COc1ccccc1N1CCN(CCCCN2C(=O)NC3(CCCCC3c3ccccc3)C2=O)CC1` (centres undefined), the Ki amounted to 498 nM.
`O=C1NC2(CCCc3ccccc32)C(=O)N1CCCCN1CCN(c2cccc(C(F)(F)F)c2)CC1` (centres undefined) gave a Ki of 157 nM.
`COc1ccccc1N1CCN(CCCCN2C(=O)NC3(CCC(c4ccccc4)CC3)C2=O)CC1` (centres undefined) registered a Ki of 75 nM.
The same measure, in the same setting: then `O=C1NC2(CCCCC2c2ccccc2)C(=O)N1CCCCN1CCN(c2ccccc2)CC1` (centres undefined), with 414 nM.
In turn, `O=C1NC2(CCC(c3ccccc3)CC2)C(=O)N1CCCCN1CCN(c2ccccc2)CC1` (centres undefined) gave an inhibition constant (Ki) of 48 nM.
Compound `O=C1NC2(CCCc3ccccc32)C(=O)N1CCCCN1CCN(c2ccccc2)CC1` (centres undefined) showed a Ki of 77 nM.
On the same count and under the same terms, then `O=C1NC2(CCCCC2c2ccccc2)C(=O)N1CCCCN1CCN(c2cccc(Cl)c2)CC1` (centres undefined), with 171 nM; and `O=C1NC2(CCC(c3ccccc3)CC2)C(=O)N1CCCCN1CCN(c2cccc(C(F)(F)F)c2)CC1` (centres undefined), with 122 nM.
With `O=C1NC2(CCC(c3ccccc3)CC2)C(=O)N1CCCCN1CCN(c2cccc(Cl)c2)CC1` (centres undefined), the affinity corresponds to a Ki of 38 nM.
Regarding `O=C1NC2(CCc3ccccc32)C(=O)N1CCCCN1CCN(c2ccccc2)CC1` (centres undefined), the Ki was determined as 111 nM. This Ki lies about 2.9-fold higher than the previous one.
`O=C1NC2(CCc3ccccc32)C(=O)N1CCCCN1CCN(c2cccc(C(F)(F)F)c2)CC1` (centres undefined) returned a Ki of 87 nM.

The target of the next data set is 5-hydroxytryptamine receptor 7 (Rattus norvegicus, UniProt P32305). As to the kind of experiment: Displacement of [3H]-5-CT from 5-HT7 receptor in rat hypothalamic membrane by liquid scintillation analysis. In kind it is cell membranes.
Chain of 5-hydroxytryptamine receptor 7 (P32305 whole entry): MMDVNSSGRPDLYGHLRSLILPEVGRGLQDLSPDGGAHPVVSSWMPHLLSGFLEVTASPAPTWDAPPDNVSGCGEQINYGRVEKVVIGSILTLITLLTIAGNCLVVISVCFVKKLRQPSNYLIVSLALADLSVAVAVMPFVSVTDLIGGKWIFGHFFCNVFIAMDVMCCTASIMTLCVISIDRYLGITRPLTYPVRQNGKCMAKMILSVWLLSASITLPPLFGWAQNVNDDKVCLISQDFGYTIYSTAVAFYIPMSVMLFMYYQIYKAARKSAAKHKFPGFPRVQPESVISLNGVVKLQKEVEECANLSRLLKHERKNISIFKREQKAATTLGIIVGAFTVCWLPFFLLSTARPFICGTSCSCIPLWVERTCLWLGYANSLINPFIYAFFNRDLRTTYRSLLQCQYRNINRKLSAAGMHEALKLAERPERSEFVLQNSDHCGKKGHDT
Conditions: not given
In outline:
as §1
On to `COc1ccccc1N1CCN(CCCCN2C(=O)NC3(CCCCC3c3ccccc3)C2=O)CC1` (centres undefined), for which the affinity, expressed as Ki, was 63 nM. This lies in the double-digit nanomolar range.
For the compound `O=C1NC2(CCCc3ccccc32)C(=O)N1CCCCN1CCN(c2cccc(C(F)(F)F)c2)CC1` (centres undefined), the Ki is 117 nM.
Same read-out and setting: then `COc1ccccc1N1CCN(CCCCN2C(=O)NC3(CCC(c4ccccc4)CC3)C2=O)CC1` (centres undefined), with 130 nM; and `O=C1NC2(CCCCC2c2ccccc2)C(=O)N1CCCCN1CCN(c2ccccc2)CC1` (centres undefined), with 1500 nM; and `O=C1NC2(CCC(c3ccccc3)CC2)C(=O)N1CCCCN1CCN(c2ccccc2)CC1` (centres undefined), with 515 nM.
Same read-out and setting: the value for `O=C1NC2(CCCc3ccccc32)C(=O)N1CCCCN1CCN(c2ccccc2)CC1` (centres undefined) was 116 nM.
On the same count and under the same terms, then `O=C1NC2(CCCCC2c2ccccc2)C(=O)N1CCCCN1CCN(c2cccc(Cl)c2)CC1` (centres undefined), with 43 nM; and `O=C1NC2(CCC(c3ccccc3)CC2)C(=O)N1CCCCN1CCN(c2cccc(C(F)(F)F)c2)CC1` (centres undefined), with 379 nM.
On to `O=C1NC2(CCC(c3ccccc3)CC2)C(=O)N1CCCCN1CCN(c2cccc(Cl)c2)CC1` (centres undefined), for which the Ki was determined as 768 nM. This Ki is about 2-fold higher than that of the compound before.
`O=C1NC2(CCc3ccccc32)C(=O)N1CCCCN1CCN(c2ccccc2)CC1` (centres undefined): the Ki amounted to 93 nM.
The compound `O=C1NC2(CCc3ccccc32)C(=O)N1CCCCN1CCN(c2cccc(C(F)(F)F)c2)CC1` (centres undefined) showed a Ki of 67 nM.

In a further data set the test system is Mus musculus. Nature of the data set: Antipsychotic activity in ip dosed CD-1 mouse assessed as inhibition of D-amphetamine-induced hyperlocomotor activity.
Conditions: not given
Type of data set: functional, organism-based. In a few lines:
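Male CD-1 mice, 8-10 per dose. d-Amphetamine was given s.c. 30 min pretest; test compound i.p. 60 min pretest in 1% Tween 80. After 30 min habituation in the activity monitor, ambulation crossings were counted for 1 h, recorded every 5 min.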
As to `O=C1CCc2ccc(OCCCCN3CCN(c4cccc(Cl)c4Cl)CC3)cc2N1` [ARIPIPRAZOLE], the inhibition entry is “Dose-dependent effect”.

The next data set deals with Mus musculus. Nature of the data set: Toxicity in ip dosed spontaneous locomotor activity CD-1 mouse model assessed as dose required to cause sedation. Type of data set: organism-based. The following applies: in vivo. In outline: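 CD-1 mice, 8-10 per dose, with compound given i.p. in 1% Tween 80 suspension 60 min before testing. After 30 min habituation in individual cages, ambulation (channel crossings) was counted over 1 h, recorded every 5 min. Mean ± SEM, one-way ANOVA with Bonferroni test.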
For `O=C1CCc2ccc(OCCCCN3CCN(c4cccc(Cl)c4Cl)CC3)cc2N1` [ARIPIPRAZOLE], the Activity is 1 mg/kg.

For a further data set, the system named is Mus musculus. Nature of the data set: Anti-depressant like activity in Swiss albino mouse assessed as shortening of immobility time at 0.01 to 0.1 mg/kg, ip by forced swim test.
Conditions: not given
In kind it is functional, organism-based.
Regarding `O=C1CCc2ccc(OCCCCN3CCN(c4cccc(Cl)c4Cl)CC3)cc2N1` [ARIPIPRAZOLE], the inhibition result is “inactive”.

In a further data set the test system is Mus musculus. As to the kind of experiment: Antianxiety-like activity in Swiss albino mouse assessed as number of punished crossings at 0.06 to 0.5 mg/kg, ip by four-plate test. In kind it is functional, organism-based.
Conditions: not given
In a few lines:
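Four-plate test in male Swiss albino mice, 8-10 per dose, dosed i.p. in Tween 80 vehicle. After 15-s habituation, a 0.8 mA, 0.5 s foot shock was given at each plate crossing, with a 3 s shock-free interval. Punished crossings were counted over a 1-min session.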
Turning to `O=C1CCc2ccc(OCCCCN3CCN(c4cccc(Cl)c4Cl)CC3)cc2N1` [ARIPIPRAZOLE], the result was inactive.

The next data set concerns Mus musculus. Nature of the data set: Toxicity in ip dosed CD-1 mouse assessed as minimum dose required for induction of catalepsy by bar test. In kind it is organism-based. The following applies: in vivo. In outline:
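Male CD-1 mice, 10 per group, given compound i.p. (1% Tween 80 suspension). Forelimbs were placed on a horizontal rod 4 cm high at 30, 60 and 120 min. Catalepsy was scored up to 3 (≥60 s on bar). Minimum cataleptogenic dose is the lowest dose giving a mean score ≥1 at any of those times.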
Turning to `O=C1CCc2ccc(OCCCCN3CCN(c4cccc(Cl)c4Cl)CC3)cc2N1` [ARIPIPRAZOLE], the Activity came to 1 mg/kg.
